Assay results taken from ChEMBL document CHEMBL4350995, “Synthesis and antiproliferative activity of culicinin D analogues containing simplified AHMOD-based residues” (Eur J Med Chem, 2019).
Numbered stars: 1 amine (or outer) side, 2 acyl side, 3 side chain; on linkers, the order of the positions; unused ones are H or OH. Square brackets hold non-standard residues; d marks the D form. Peptide text beside a SMILES is read from it. * marks the point of attachment. X3 = CCC(=O)C[C@@H](O)C[C@@H](C)C[C@H](N[*:1])C(=O)[*:2]; X8 = CCC(=O)C[C@H](O)C[C@@H](C)C[C@H](N[*:1])C(=O)[*:2]; X2 = CCCC[C@@H](O)C[C@@H](C)C[C@H](N[*:1])C(=O)[*:2]; X6 = CCCC[C@H](O)C[C@@H](C)C[C@H](N[*:1])C(=O)[*:2]; X4 = CCCCCCCC[C@@H](C)C[C@H](N[*:1])C(=O)[*:2]; Nva(5-pentanoyl) = CCCCC(=O)CCC[C@H](N)C(=O)O; X1 = CCCCCC[C@@H](C)C[C@H](N[*:1])C(=O)[*:2]; NH((S)CH(Me)CH2NHC2H4OH) = C[C@@H](CNCCO)N*; X9 = CCC(=O)CC(O)CCC[C@H](N[*:1])C(=O)[*:2]; X5 = CCCCCCC(=O)CCC[C@H](N[*:1])C(=O)[*:2]; Gly(decyl) = CCCCCCCCCC[C@H](N)C(=O)O; X7 = O=C([C@H](CCCCO)N[*:1])[*:2]; Aoc(2) = CCCCCC[C@H](N)C(=O)O; hSer = N[C@@H](CCO)C(=O)O; Aib = CC(C)(N)C(=O)O; Butyryl = CCCC(=O)*; βAla = NCCC(=O)O

Assays:
Type in all cases: functional, cell-based
[1] = tested on: NCI-H460; assay: Antiproliferative activity against human NCI-H460 cells incubated for 5 days by SRB assay; settings: NCI-H460, 120 h
Summary of the method: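 Cultured in alpha MEM + 5% FCS, 37 °C, 5% CO2; STR-authenticated, <3 months passage. Seeded at 300 cells/well and attached overnight, then given duplicate 3-fold serial dilutions of peptide (30 mM DMSO stock) for 5 days. Read-out was sulphorhodamine B staining. IC50 was interpolated from a 4-parameter logistic fit versus peptide-free controls. Values are mean ± SEM of 2–3 independent experiments.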

[2] = tested on: SK-BR-3; assay: Antiproliferative activity against human SKBR3 cells incubated for 5 days by SRB assay; settings: SK-BR-3, 120 h
Summary of the method: (§1)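 STR-authenticated cells, <3 months passage, in DMEM + 10% FCS at 37 °C, 5% CO2, were seeded at 2000 cells/well and attached overnight. They were then exposed in duplicate to 3-fold serial dilutions from a 30 mM DMSO stock for 5 days. Staining was with sulphorhodamine B. IC50 was interpolated from 4-parameter logistic fits versus peptide-free controls on the same plate. Values are mean ± SEM, n = 2–3 independent experiments.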

[3] = tested on: MDA-MB-468; assay: Antiproliferative activity against human MDA-MB-468 cells incubated for 5 days by SRB assay; settings: MDA-MB-468, 120 h; summary of the method: as §1
[4] = tested on: T47D; assay: Antiproliferative activity against human T47D cells incubated for 5 days by SRB assay; settings: 120 h
Summary of the method: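 Cells were grown in RPMI + 10% FCS (37 °C, 5% CO2, STR-authenticated, <3 months passage) and seeded at 1500 cells/well. After overnight attachment they received 3-fold serial dilutions (30 mM DMSO stock) in duplicate for 5 days. Total cells were measured by sulphorhodamine B staining. IC50 was interpolated from a 4-parameter logistic fit against same-plate untreated controls. Values are mean ± SEM, n = 2–3.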

| SMILES | IC50 [1] [µM] | IC50 [2] [µM] | IC50 [3] [µM] | IC50 [4] [µM] |
| --- | --- | --- | --- | --- |
| CCCCCC[C@@H](C)C[C@H](NC(=O)C(C)(C)NC(=O)C(C)(C)NC(=O)[C@H](CCCCN)NC(=O)[C@@H]1CCCN1C(=O)CCC)C(=O)N[C@@H](CC(C)C)C(=O)NC(C)(C)C(=O)N[C@@H](CC(C)C)C(=O)NCCC(=O)N[C@@H](C)CNCCO (Butyryl-PK[Aib][Aib][X1]L[Aib]L[βAla]-{NH((S)CH(Me)CH2NHC2H4OH)}) | > 1 | > 1 | > 1 | > 1 |
| CCCCCC[C@@H](C)C[C@H](NC(=O)C(C)(C)NC(=O)C(C)(C)NC(=O)[C@H](CC(C)C)NC(=O)[C@@H]1CCCN1C(=O)CCC)C(=O)N[C@@H](CC(C)C)C(=O)NC(C)(C)C(=O)N[C@@H](CC(C)C)C(=O)NCCC(=O)N[C@@H](C)CNCCO (Butyryl-PL[Aib][Aib][X1]L[Aib]L[βAla]-{NH((S)CH(Me)CH2NHC2H4OH)}) | 0.13 | 0.28 | 0.09 | 0.07 |
| CCCCCC[C@@H](C)C[C@H](NC(=O)C(C)(C)NC(=O)C(C)(C)NC(=O)[C@H](CO)NC(=O)[C@@H]1CCCN1C(=O)CCC)C(=O)N[C@@H](CC(C)C)C(=O)NC(C)(C)C(=O)N[C@@H](CC(C)C)C(=O)NCCC(=O)N[C@@H](C)CNCCO (Butyryl-PS[Aib][Aib][X1]L[Aib]L[βAla]-{NH((S)CH(Me)CH2NHC2H4OH)}) | 0.127 | > 0.5 | 0.074 | 0.066 |
| CCCCCC[C@@H](C)C[C@H](NC(=O)C(C)(C)NC(=O)C(C)(C)NC(=O)[C@H](CCCCCC)NC(=O)[C@@H]1CCCN1C(=O)CCC)C(=O)N[C@@H](CC(C)C)C(=O)NC(C)(C)C(=O)N[C@@H](CC(C)C)C(=O)NCCC(=O)N[C@@H](C)CNCCO (Butyryl-P[Aoc(2)][Aib][Aib][X1]L[Aib]L[βAla]-{NH((S)CH(Me)CH2NHC2H4OH)}) | 0.19 | 0.24 | 0.14 | 0.17 |
| CCCCCCCCCC[C@H](NC(=O)[C@@H]1CCCN1C(=O)CCC)C(=O)NC(C)(C)C(=O)NC(C)(C)C(=O)N[C@@H](C[C@H](C)CCCCCC)C(=O)N[C@@H](CC(C)C)C(=O)NC(C)(C)C(=O)N[C@@H](CC(C)C)C(=O)NCCC(=O)N[C@@H](C)CNCCO (Butyryl-P[Gly(decyl)][Aib][Aib][X1]L[Aib]L[βAla]-{NH((S)CH(Me)CH2NHC2H4OH)}) | 0.382 | 0.28 | 0.059 | 0.232 |
| CCCCCC[C@@H](C)C[C@H](NC(=O)C(C)(C)NC(=O)C(C)(C)NC(=O)[C@H](CCCC(=O)CCCC)NC(=O)[C@@H]1CCCN1C(=O)CCC)C(=O)N[C@@H](CC(C)C)C(=O)NC(C)(C)C(=O)N[C@@H](CC(C)C)C(=O)NCCC(=O)N[C@@H](C)CNCCO (Butyryl-P[Nva(5-pentanoyl)][Aib][Aib][X1]L[Aib]L[βAla]-{NH((S)CH(Me)CH2NHC2H4OH)}) | 0.01 | 0.03 | 0.01 | 0.01 |
| CCCCCC[C@@H](C)C[C@H](NC(=O)C(C)(C)NC(=O)C(C)(C)NC(=O)[C@H](C[C@H](C)C[C@H](O)CCCC)NC(=O)[C@@H]1CCCN1C(=O)CCC)C(=O)N[C@@H](CC(C)C)C(=O)NC(C)(C)C(=O)N[C@@H](CC(C)C)C(=O)NCCC(=O)N[C@@H](C)CNCCO (Butyryl-P[X2][Aib][Aib][X1]L[Aib]L[βAla]-{NH((S)CH(Me)CH2NHC2H4OH)}) | 0.126 | 0.327 | 0.111 | 0.197 |
| CCCCCC[C@@H](C)C[C@H](NC(=O)C(C)(C)NC(=O)C(C)(C)NC(=O)[C@H](C[C@H](C)C[C@H](O)CC(=O)CC)NC(=O)[C@@H]1CCCN1C(=O)CCC)C(=O)N[C@@H](CC(C)C)C(=O)NC(C)(C)C(=O)N[C@@H](CC(C)C)C(=O)NCCC(=O)N[C@@H](C)CNCCO (Butyryl-P[X3][Aib][Aib][X1]L[Aib]L[βAla]-{NH((S)CH(Me)CH2NHC2H4OH)}) | 0.008 | 0.035 | 0.011 | 0.007 |
| CCCCCCCC[C@@H](C)C[C@H](NC(=O)[C@@H]1CCCN1C(=O)CCC)C(=O)NC(C)(C)C(=O)NC(C)(C)C(=O)N[C@@H](C[C@H](C)CCCCCC)C(=O)N[C@@H](CC(C)C)C(=O)NC(C)(C)C(=O)N[C@@H](CC(C)C)C(=O)NCCC(=O)N[C@@H](C)CNCCO (Butyryl-P[X4][Aib][Aib][X1]L[Aib]L[βAla]-{NH((S)CH(Me)CH2NHC2H4OH)}) | 0.037 | 0.236 | 0.04 | 0.031 |
| CCCCCCC(=O)CCC[C@H](NC(=O)[C@@H]1CCCN1C(=O)CCC)C(=O)NC(C)(C)C(=O)NC(C)(C)C(=O)N[C@@H](C[C@H](C)CCCCCC)C(=O)N[C@@H](CC(C)C)C(=O)NC(C)(C)C(=O)N[C@@H](CC(C)C)C(=O)NCCC(=O)N[C@@H](C)CNCCO (Butyryl-P[X5][Aib][Aib][X1]L[Aib]L[βAla]-{NH((S)CH(Me)CH2NHC2H4OH)}) | 0.005 | 0.018 | 0.008 | 0.006 |
| CCCCCC[C@@H](C)C[C@H](NC(=O)C(C)(C)NC(=O)C(C)(C)NC(=O)[C@H](C[C@H](C)C[C@@H](O)CCCC)NC(=O)[C@@H]1CCCN1C(=O)CCC)C(=O)N[C@@H](CC(C)C)C(=O)NC(C)(C)C(=O)N[C@@H](CC(C)C)C(=O)NCCC(=O)N[C@@H](C)CNCCO (Butyryl-P[X6][Aib][Aib][X1]L[Aib]L[βAla]-{NH((S)CH(Me)CH2NHC2H4OH)}) | 0.234 | > 0.5 | 0.297 | 0.264 |
| CCCCCC[C@@H](C)C[C@H](NC(=O)C(C)(C)NC(=O)C(C)(C)NC(=O)[C@H](CCCCO)NC(=O)[C@@H]1CCCN1C(=O)CCC)C(=O)N[C@@H](CC(C)C)C(=O)NC(C)(C)C(=O)N[C@@H](CC(C)C)C(=O)NCCC(=O)N[C@@H](C)CNCCO (Butyryl-P[X7][Aib][Aib][X1]L[Aib]L[βAla]-{NH((S)CH(Me)CH2NHC2H4OH)}) | 0.028 | 0.059 | 0.025 | 0.014 |
| CCCCCC[C@@H](C)C[C@H](NC(=O)C(C)(C)NC(=O)C(C)(C)NC(=O)[C@H](C[C@H](C)C[C@@H](O)CC(=O)CC)NC(=O)[C@@H]1CCCN1C(=O)CCC)C(=O)N[C@@H](CC(C)C)C(=O)NC(C)(C)C(=O)N[C@@H](CC(C)C)C(=O)NCCC(=O)N[C@@H](C)CNCCO (Butyryl-P[X8][Aib][Aib][X1]L[Aib]L[βAla]-{NH((S)CH(Me)CH2NHC2H4OH)}) | 0.005 | 0.032 | 0.008 | 0.005 |
| CCCCCC[C@@H](C)C[C@H](NC(=O)C(C)(C)NC(=O)C(C)(C)NC(=O)[C@H](CCCC(O)CC(=O)CC)NC(=O)[C@@H]1CCCN1C(=O)CCC)C(=O)N[C@@H](CC(C)C)C(=O)NC(C)(C)C(=O)N[C@@H](CC(C)C)C(=O)NCCC(=O)N[C@@H](C)CNCCO (stereo partly drawn) (Butyryl-P[X9][Aib][Aib][X1]L[Aib]L[βAla]-{NH((S)CH(Me)CH2NHC2H4OH)}) | 0.19 | 0.5 | 0.07 | 0.08 |
| CCCCCC[C@@H](C)C[C@H](NC(=O)C(C)(C)NC(=O)C(C)(C)NC(=O)[C@H](CCO)NC(=O)[C@@H]1CCCN1C(=O)CCC)C(=O)N[C@@H](CC(C)C)C(=O)NC(C)(C)C(=O)N[C@@H](CC(C)C)C(=O)NCCC(=O)N[C@@H](C)CNCCO (Butyryl-P[hSer][Aib][Aib][X1]L[Aib]L[βAla]-{NH((S)CH(Me)CH2NHC2H4OH)}) | 0.03 | 0.108 | 0.03 | 0.02 |
| CCCCCC[C@@H](C)C[C@H](NC(=O)C(C)(C)NC(=O)C(C)(C)NC(=O)[C@H](CCCC(O)CCCC)NC(=O)[C@@H]1CCCN1C(=O)CCC)C(=O)N[C@@H](CC(C)C)C(=O)NC(C)(C)C(=O)N[C@@H](CC(C)C)C(=O)NCCC(=O)N[C@@H](C)CNCCO (mixture of isomers) | 0.008 | 0.1 | 0.02 | 0.008 |
